Assay [1] deals with Staphylococcus aureus. Kind of assay: Antibacterial activity against Staphylococcus aureus ATCC 29213 after 24 hrs by macrobroth dilution method. To be noted: ATCC 29213, 24 h. Format: functional. In outline:
(§1)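 Reference strains from the American Type Culture Collection were tested by broth macrodilution following CLSI methodology. The read-out was the minimum inhibitory concentration, reported in μg/mL. The same method was used for the Gram-positive and Gram-negative organisms.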

The test system of assay [2] is Escherichia coli. The assay can be described thus: Antibacterial activity against Escherichia coli ATCC 25922 after 24 hrs by macrobroth dilution method. Format: functional. To be noted: ATCC 25922, 24 h. In outline: as §1
Assay [3] concerns Escherichia coli. Kind of assay: Antibacterial activity against gentamicin-resistant Escherichia coli ATCC 6174 after 24 hrs by macrobroth dilution method. The format is functional. To be noted: ATCC 6174, 24 h. In outline: as §1
Assay [4] deals with Pseudomonas aeruginosa. The assay can be described thus: Antibacterial activity against Pseudomonas aeruginosa ATCC 27853 after 24 hrs by macrobroth dilution method. The format is functional. To be noted: ATCC 27853, 24 h. In outline:
(§2)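 Broth macrodilution was run following CLSI methodology against ATCC reference strains and clinical isolates from the Canadian Intensive Care Unit (CAN-ICU) study, with Gram-positive and Gram-negative organisms tested. The value is the minimum inhibitory concentration, reported in μg/mL.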

For assay [5], the system named is Pseudomonas aeruginosa. Kind of assay: Antibacterial activity against Pseudomonas aeruginosa CAN-ICU 62308 after 24 hrs by macrobroth dilution method. Format: functional. To be noted: CAN-ICU 62308, 24 h. Put shortly:
as §2

The test system of assay [6] is Stenotrophomonas maltophilia. Kind of assay: Antibacterial activity against Stenotrophomonas maltophilia CAN-ICU 62585 after 24 hrs by macrobroth dilution method. The format is functional. The conditions noted are these: CAN-ICU 62585, 24 h. In outline: as §2
The test system of a further assay is Acinetobacter baumannii. The assay can be described thus: Antibacterial activity against Acinetobacter baumannii CAN-ICU 63169 after 24 hrs by macrobroth dilution method. Format: functional. The conditions noted are these: CAN-ICU 63169, 24 h. Put shortly:
as §2

For assay [7], the system named is Staphylococcus aureus. Kind of assay: Antibacterial activity against methicillin-resistant Staphylococcus aureus ATCC 33592 after 24 hrs by macrobroth dilution method. To be noted: ATCC 33592, 24 h. The format is functional. Put shortly: as §1
The test system of assay [8] is Staphylococcus epidermidis. Kind of assay: Antibacterial activity against methicillin-resistant Staphylococcus epidermidis ATCC 14990 after 24 hrs by macrobroth dilution method. Format: functional. The conditions noted are these: ATCC 14990, 24 h.
A further assay concerns Streptococcus pneumoniae. The assay can be described thus: Antibacterial activity against Streptococcus pneumoniae ATCC 49619 after 24 hrs by macrobroth dilution method. Format: functional. The conditions noted are these: ATCC 49619, 24 h. Put shortly: as §2
In a further assay the test system is Klebsiella pneumoniae. Kind of assay: Antibacterial activity against Klebsiella pneumoniae ATCC 13883 after 24 hrs by macrobroth dilution method. The conditions noted are these: ATCC 13883, 24 h.
In assay [9] the test system is Staphylococcus epidermidis. Kind of assay: Antibacterial activity against Staphylococcus epidermidis […] after 24 hrs by macrobroth dilution method. Format: functional. Put shortly:
as §2

Assay [10] concerns Escherichia coli. The assay can be described thus: Antibacterial activity against Escherichia coli CAN-ICU 63074 after 24 hrs by macrobroth dilution method. Format: functional. The conditions noted are these: CAN-ICU 63074, 24 h. In outline:
as §2

Some results are limits rather than exact numbers.

For the compound `NCC[C@H](OC(=O)Nc1ccccc1)C(=O)N[C@@H]1C[C@H](N)[C@@H](C[C@H]2O[C@H](CN)[C@@H](OC(=O)Nc3ccccc3)[C@H](OC(=O)Nc3ccccc3)[C@H]2OC(=O)Nc2ccccc2)[C@H](OC(=O)Nc2ccccc2)[C@H]1O[C@H]1O[C@H](COC(=O)Nc2ccccc2)[C@@H](OC(=O)Nc2ccccc2)[C@H](N)[C@H]1OC(=O)Cc1ccccc1.O=C(O)C(F)(F)F`, the MIC in the assay with Staphylococcus aureus [1] was 8 µg/mL; in the assay on Escherichia coli [2] it was 256 µg/mL; with Escherichia coli [3], 256 µg/mL; against Pseudomonas aeruginosa [4], greater than 256 µg/mL; against Pseudomonas aeruginosa [5], 256 µg/mL; in assay [6], 128 µg/mL. The MIC against Acinetobacter baumannii worked out at 256 µg/mL; with Staphylococcus aureus [7], 16 µg/mL; in assay [8] it was 2 µg/mL; in the assay with Streptococcus pneumoniae, 32 µg/mL; against Klebsiella pneumoniae it was 256 µg/mL; in assay [9], 2 µg/mL. The MIC against Escherichia coli [10] was determined as 256 µg/mL.
Regarding `NC[C@@H]1O[C@H](O[C@H]2[C@@H](OCc3ccc(Cl)cc3)[C@H](O[C@@H]3[C@@H](OCc4ccc(Cl)cc4)[C@H](N)C[C@H](N)[C@H]3O[C@H]3O[C@H](CN)[C@@H](OCc4ccc(Cl)cc4)[C@H](OCc4ccc(Cl)cc4)[C@H]3N)O[C@@H]2COCc2ccc(Cl)cc2)[C@H](N)[C@@H](OCc2ccc(Cl)cc2)[C@@H]1OCc1ccc(Cl)cc1.O=C(O)C(F)(F)F`, the MIC against Staphylococcus aureus [1] is 64 µg/mL; in the assay with Escherichia coli [2] it was 128 µg/mL; in the assay with Escherichia coli [3], greater than 128 µg/mL; against Pseudomonas aeruginosa [4], greater than 128 µg/mL; against Pseudomonas aeruginosa [5] it was greater than 128 µg/mL; in assay [6] it was greater than 128 µg/mL. The MIC with Acinetobacter baumannii was greater than 128 µg/mL; in the assay with Staphylococcus aureus [7], 64 µg/mL; in assay [8] it was 64 µg/mL; against Streptococcus pneumoniae it was 128 µg/mL; with Klebsiella pneumoniae it was 128 µg/mL; in [9], 32 µg/mL. In addition, in the assay with Escherichia coli [10], inhibition of growth (MIC) required 64 µg/mL.
Take `NC[C@H]1OC(O[C@H]2[C@H](OCc3ccccc3)[C@@H](O[C@H]3O[C@H](COCc4ccccc4)[C@@H](OCc4ccccc4)[C@H](N)[C@H]3OCc3ccccc3)[C@H](N)C[C@@H]2N)[C@H](OCc2ccccc2)[C@@H](OCc2ccccc2)[C@@H]1OCc1ccccc1.O=C(O)C(F)(F)F` (some centres undefined): the MIC was 8 µg/mL against Staphylococcus aureus [1]; 32 µg/mL with Escherichia coli [2]; 32 µg/mL against Escherichia coli [3]; greater than 64 µg/mL against Pseudomonas aeruginosa [4]; greater than 64 µg/mL with Pseudomonas aeruginosa [5]; greater than 64 µg/mL in assay [6]. Moreover, the MIC was greater than 64 µg/mL against Acinetobacter baumannii; 8 µg/mL against Staphylococcus aureus [7]; 8 µg/mL in assay [8]; 32 µg/mL in the assay with Streptococcus pneumoniae; greater than 64 µg/mL against Klebsiella pneumoniae; 4 µg/mL in assay [9]. In the assay on Escherichia coli [10], this compound returned an MIC of 16 µg/mL.
On to `COC[C@H]1O[C@H](O[C@@H]2[C@@H](OC)[C@H](OC3O[C@H](CN)[C@@H](OC)[C@H](OC)[C@H]3OC)[C@@H](N)C[C@H]2N)[C@H](OC)[C@@H](N)[C@@H]1OC.O=C(O)C(F)(F)F` (some centres undefined), for which the minimal inhibitory concentration (MIC) (with Staphylococcus aureus [1]; with Escherichia coli [2]; against Escherichia coli [3]; against Pseudomonas aeruginosa [4]; against Pseudomonas aeruginosa [5]; in [6]) was greater than 256 µg/mL in each case. Further, the MIC against Acinetobacter baumannii was greater than 256 µg/mL; in the assay with Staphylococcus aureus [7], greater than 256 µg/mL; in [8] it was greater than 256 µg/mL; against Streptococcus pneumoniae, greater than 256 µg/mL; against Klebsiella pneumoniae, greater than 256 µg/mL; in [9], 256 µg/mL. The compound also returned an MIC with Escherichia coli [10] greater than 256 µg/mL.
In the case of `NC[C@H]1O[C@H](O[C@H]2[C@H](OC(=O)Nc3ccccc3)[C@@H](OC(=O)Nc3ccccc3)[C@H](N)C[C@@H]2N)[C@H](N)[C@@H](OC(=O)Nc2ccccc2)[C@@H]1OC(=O)Nc1ccccc1.O=C(O)C(F)(F)F`, the MIC against Staphylococcus aureus [1] is 16 µg/mL; in the assay with Escherichia coli [2] it was 32 µg/mL; in the assay with Escherichia coli [3], 32 µg/mL; in the assay with Pseudomonas aeruginosa [4], 128 µg/mL; in the assay on Pseudomonas aeruginosa [5] it was 128 µg/mL; in [6], 64 µg/mL. The MIC with Acinetobacter baumannii is 256 µg/mL; in the assay with Staphylococcus aureus [7] it was 16 µg/mL; in [8], 8 µg/mL; in the assay on Streptococcus pneumoniae, greater than 256 µg/mL; in the assay on Klebsiella pneumoniae, 64 µg/mL; in assay [9], 8 µg/mL. Moreover, the MIC against Escherichia coli [10] was determined as 32 µg/mL.
On to `CN(C)c1ccc(NC(=O)OC[C@H]2O[C@H](O[C@@H]3[C@@H](OC(=O)Nc4ccc(N(C)C)cc4)[C@H](O[C@H]4O[C@H](CN)[C@@H](OC(=O)Nc5ccc(N(C)C)cc5)[C@H](OC(=O)Nc5ccc(N(C)C)cc5)[C@H]4OC(=O)Nc4ccc(N(C)C)cc4)[C@@H](N)C[C@H]3N)[C@H](OC(=O)Nc3ccc(N(C)C)cc3)[C@@H](N)[C@@H]2OC(=O)Nc2ccc(N(C)C)cc2)cc1.O=C(O)C(F)(F)F`, for which the MIC against Staphylococcus aureus [1] is 16 µg/mL; in the assay on Escherichia coli [2], 256 µg/mL; with Escherichia coli [3], 256 µg/mL; against Pseudomonas aeruginosa [4] it was greater than 256 µg/mL; in the assay on Pseudomonas aeruginosa [5], 256 µg/mL; in assay [6], greater than 256 µg/mL. Moreover, the MIC was greater than 256 µg/mL with Acinetobacter baumannii; 32 µg/mL against Staphylococcus aureus [7]; 32 µg/mL in assay [8]; greater than 256 µg/mL against Streptococcus pneumoniae; greater than 256 µg/mL with Klebsiella pneumoniae; 16 µg/mL in assay [9]. The same compound displayed an MIC against Escherichia coli [10] of 256 µg/mL.
Turning to `NC[C@@H]1O[C@H](O[C@H]2[C@@H](OCc3ccccc3)[C@H](O[C@@H]3[C@@H](OCc4ccccc4)[C@H](N)C[C@H](N)[C@H]3O[C@H]3O[C@H](CN)[C@@H](OCc4ccccc4)[C@H](OCc4ccccc4)[C@H]3N)O[C@@H]2COCc2ccccc2)[C@H](N)[C@@H](OCc2ccccc2)[C@@H]1OCc1ccccc1.O=C(O)C(F)(F)F`, the MIC turned out to be 4 µg/mL against Staphylococcus aureus [1]; 8 µg/mL with Escherichia coli [2]; 16 µg/mL against Escherichia coli [3]; 32 µg/mL against Pseudomonas aeruginosa [4]; 64 µg/mL against Pseudomonas aeruginosa [5]; 8 µg/mL in assay [6]. Besides, the MIC was found to be 16 µg/mL against Acinetobacter baumannii; 4 µg/mL against Staphylococcus aureus [7]; 2 µg/mL in [8]; 16 µg/mL against Streptococcus pneumoniae; 8 µg/mL against Klebsiella pneumoniae; 2 µg/mL in assay [9]. This compound also showed an MIC in the assay on Escherichia coli [10] of 4 µg/mL.
For `NC[C@@H]1O[C@H](O[C@H]2[C@@H](OC(=O)Nc3ccc(Cl)cc3)[C@H](O[C@@H]3[C@@H](OC(=O)Nc4ccc(Cl)cc4)[C@H](N)C[C@H](N)[C@H]3O[C@H]3O[C@H](CN)[C@@H](OC(=O)Nc4ccc(Cl)cc4)[C@H](OC(=O)Nc4ccc(Cl)cc4)[C@H]3N)O[C@@H]2COC(=O)Nc2ccc(Cl)cc2)[C@H](N)[C@@H](OC(=O)Nc2ccc(Cl)cc2)[C@@H]1OC(=O)Nc1ccc(Cl)cc1.O=C(O)C(F)(F)F`, the MIC against Staphylococcus aureus [1] is 64 µg/mL; against Escherichia coli [2], greater than 256 µg/mL; against Escherichia coli [3], greater than 256 µg/mL; against Pseudomonas aeruginosa [4] it was greater than 256 µg/mL; against Pseudomonas aeruginosa [5] it was 256 µg/mL; in [6], 128 µg/mL. The MIC with Acinetobacter baumannii was greater than 256 µg/mL; against Staphylococcus aureus [7], 64 µg/mL; in [8], 32 µg/mL; with Streptococcus pneumoniae, 128 µg/mL; in the assay on Klebsiella pneumoniae, 256 µg/mL; in [9], 16 µg/mL. Further, in the assay with Escherichia coli [10], inhibition of growth (MIC) required 256 µg/mL.
